Results as given in PMC3304489 (Biochemical Journal, 2012).

test system: MALT1; test: Effect of buffer additives on MALT1 activity; format: biochemical, human; conditions: 50 mM Hepes, 100 mM NaCl, 0.9 M sodium citrate, pH 7.5, supplemented with additive (Figure 2C and results not shown)
In short: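 Recombinant human MALT1, expressed in E. coli and Ni-NTA purified, used as full-length (150 nM) and as His-tagged catalytic domain (residues 329–566, 4 μM). Each was assayed in 50 mM Hepes, 100 mM NaCl, 0.9 M sodium citrate (pH 7.5) with the indicated additives. Experiments were repeated three times, and mean ± S.E.M. is reported.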

Structure (SMILES)	effect of buffer additive on the activity of MALT1 (in words)
c1cnc2c(c1)ccc1cccnc12 [1,10-phenanthroline]	no substantial effect
[Ca+2].[Cl-].[Cl-] [CaCl2]	no substantial effect
O=C(O)CN(CCN(CC(=O)O)CC(=O)O)CC(=O)O [EDTA]	no substantial effect
O[C@@H](CS)[C@@H](O)CS (racemic) [DTT, dithiothreitol]	activity was enhanced
